Results from ChEMBL document CHEMBL4477177, “Antituberculosis Activity of a Naturally Occurring Flavonoid, Isorhamnetin” (J Nat Prod, 2016).
Values after ≈ are worked out from the molar mass of the structure shown. Active and inactive are the calls of the source. The rule behind the calls is not given here.

Columns and labels:
[1] = system: Mycobacterium tuberculosis; assay: Antitubercular activity against Mycobacterium tuberculosis H37Rv P887 at 158 uM incubated for 1 to 9 days by inverted microscopic analysis; type: functional
In short: (§1)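 Bacteria immobilised in 0.5% agarose within microfluidic channels of a 96-well chip. Compound (0–632 μM; rifampicin 0–19.4 μM) supplied in Middlebrook 7H9 with 10% OADC and allowed to diffuse in. Incubated at 37 °C; channel boundary imaged by inverted microscopy (40×) at 1, 3, 5, 7 and 9 days. MIC90 taken as lowest concentration giving 90% growth inhibition. Triplicate.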

[2] = system: Mycobacterium tuberculosis; assay: Antitubercular activity against Mycobacterium tuberculosis H37Rv P887 incubated for 1 to 9 days by inverted microscopic analysis; type: functional; in short: as §1
[3] = system: Mycobacterium tuberculosis; assay: Antitubercular activity against MDR Mycobacterium tuberculosis M22 incubated for 1 to 9 days by inverted microscopic analysis; type: functional; in short: as §1
[4] = system: Mycobacterium tuberculosis; assay: Antitubercular activity against MDR Mycobacterium tuberculosis X23 incubated for 1 to 9 days by inverted microscopic analysis; type: functional
[5] = system: Mycobacterium tuberculosis; assay: Antitubercular activity against XDR Mycobacterium tuberculosis X24 incubated for 1 to 9 days by inverted microscopic analysis; type: functional; in short: as §1
[6] = system: Mycobacterium tuberculosis; assay: Antitubercular activity against XDR Mycobacterium tuberculosis X59 incubated for 1 to 9 days by inverted microscopic analysis; type: functional; in short: as §1
[7] = Lipophilicity, logP of the compound; type: physicochemical; settings: octanol/water
MRC5 [8] = assay: Antiinflammatory activity against IFN-gamma-stimulated human MRC5 cells assessed as reduction of IL-1beta mRNA level at 20 uM incubated for 3 hrs by RT-PCR analysis relative to control; type: functional; parameters: scale not given: the % may be the effect or the level left
In short: (§2)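 MRC-5 cells cultured in DMEM with 10% FBS at 37 °C, 5% CO2, then stimulated with or without 20 ng/mL IFN-γ in presence or absence of test agent for 3 h. Competitive RT-PCR; targets amplified 25 cycles (annealing 57 °C). Band densitometry expressed relative to β-actin mRNA. Mean ± SD.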

MRC5 [9] = assay: Antiinflammatory activity against IFN-gamma-stimulated human MRC5 cells assessed as reduction of IL-6 mRNA level at 20 uM incubated for 3 hrs by RT-PCR analysis relative to control; type: functional; parameters: scale not given: the % may be the effect or the level left; in short: as §2
MRC5 [10] = assay: Antiinflammatory activity against IFN-gamma-stimulated human MRC5 cells assessed as reduction of IL-12 mRNA level at 20 uM incubated for 3 hrs by RT-PCR analysis relative to control; type: functional; parameters: scale not given: the % may be the effect or the level left; in short: as §2
MRC5 [11] = assay: Antiinflammatory activity against IFN-gamma-stimulated human MRC5 cells assessed as reduction of TNF-alpha mRNA level at 20 uM incubated for 3 hrs by RT-PCR analysis relative to control; type: functional; parameters: scale not given: the % may be the effect or the level left; in short: as §2
MRC5 [12] = assay: Antiinflammatory activity against IFN-gamma-stimulated human MRC5 cells assessed as reduction of MMP-1 mRNA level at 20 uM incubated for 3 hrs by RT-PCR analysis relative to control; type: functional; parameters: scale not given: the % may be the effect or the level left; in short: as §2
[13] = target: Mitogen-activated protein kinase; ERK1/ERK2 (Homo sapiens) (UniProt P27361+P28482); assay: Downregulation of ERK1/2 phosphorylation in IFN-gamma-induced human MRC5 cells at 20 uM pretreated for 1 hr followed by IFN-gamma stimulation for 3 hrs by Western blot analysis; type: cell-based
Mitogen-activated protein kinase; ERK1/ERK2 (Homo sapiens), sequence (P27361 whole entry, looked up): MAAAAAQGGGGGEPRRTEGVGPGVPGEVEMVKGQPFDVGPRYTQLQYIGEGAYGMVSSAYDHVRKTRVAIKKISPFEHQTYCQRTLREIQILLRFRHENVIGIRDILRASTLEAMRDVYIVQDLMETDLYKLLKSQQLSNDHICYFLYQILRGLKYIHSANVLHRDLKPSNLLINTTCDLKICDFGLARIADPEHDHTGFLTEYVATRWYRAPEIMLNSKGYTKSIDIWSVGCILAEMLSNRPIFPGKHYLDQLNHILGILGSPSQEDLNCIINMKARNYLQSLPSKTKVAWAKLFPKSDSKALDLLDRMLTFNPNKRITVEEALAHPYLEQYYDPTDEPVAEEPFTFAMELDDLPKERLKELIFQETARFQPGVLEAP
Mitogen-activated protein kinase; ERK1/ERK2 (Homo sapiens), sequence (P28482 whole entry, looked up): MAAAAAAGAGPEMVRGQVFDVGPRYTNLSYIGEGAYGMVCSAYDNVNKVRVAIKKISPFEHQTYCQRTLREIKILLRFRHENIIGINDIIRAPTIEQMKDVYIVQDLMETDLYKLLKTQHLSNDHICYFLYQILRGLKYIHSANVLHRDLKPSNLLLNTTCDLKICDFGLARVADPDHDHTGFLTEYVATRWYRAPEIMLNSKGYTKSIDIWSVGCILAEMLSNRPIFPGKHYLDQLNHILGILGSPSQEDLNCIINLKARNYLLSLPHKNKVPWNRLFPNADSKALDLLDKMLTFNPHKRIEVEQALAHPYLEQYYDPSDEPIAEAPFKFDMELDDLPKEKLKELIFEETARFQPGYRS
In short: (§3)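 MRC-5 cells pretreated with 20 μM agent for 1 h, then 20 ng/mL IFN-γ for 3 h. Cytoplasmic lysates prepared; 20 μg protein run on 10% SDS-PAGE and transferred to PVDF. Membranes blocked in 5% BSA/TBST and probed overnight at 4 °C with phospho-specific and total MAPK antibodies. β-Actin used as loading control.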

[14] = target: T1, MAP kinase p38 (Homo sapiens) (UniProt O15264+Q15759+Q16539+P53778); assay: Downregulation of p38 phosphorylation in IFN-gamma-induced human MRC5 cells at 20 uM pretreated for 1 hr followed by IFN-gamma stimulation for 3 hrs by Western blot analysis; type: cell-based; in short: as §3
[15] = target: Mitogen-activated protein kinase 8/9 (Homo sapiens) (UniProt P45983+P45984); assay: Downregulation of JNK1/2 phosphorylation in IFN-gamma-induced human MRC5 cells at 20 uM pretreated for 1 hr followed by IFN-gamma stimulation for 3 hrs by Western blot analysis; type: cell-based; in short: as §3
Mitogen-activated protein kinase 8/9 (Homo sapiens), sequence (P45983 whole entry, looked up): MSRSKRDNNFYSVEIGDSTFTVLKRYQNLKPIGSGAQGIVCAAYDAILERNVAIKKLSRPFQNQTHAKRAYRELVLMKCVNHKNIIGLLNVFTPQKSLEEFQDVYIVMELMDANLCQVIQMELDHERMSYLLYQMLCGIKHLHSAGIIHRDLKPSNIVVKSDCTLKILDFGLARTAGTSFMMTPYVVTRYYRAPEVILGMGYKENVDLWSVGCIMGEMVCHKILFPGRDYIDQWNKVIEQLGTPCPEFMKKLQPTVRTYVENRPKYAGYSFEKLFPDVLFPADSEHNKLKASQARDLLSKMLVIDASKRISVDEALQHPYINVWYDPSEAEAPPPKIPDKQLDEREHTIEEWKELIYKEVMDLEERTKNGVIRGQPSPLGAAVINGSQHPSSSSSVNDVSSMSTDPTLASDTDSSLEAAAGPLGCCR
Mitogen-activated protein kinase 8/9 (Homo sapiens), sequence (P45984 whole entry, looked up): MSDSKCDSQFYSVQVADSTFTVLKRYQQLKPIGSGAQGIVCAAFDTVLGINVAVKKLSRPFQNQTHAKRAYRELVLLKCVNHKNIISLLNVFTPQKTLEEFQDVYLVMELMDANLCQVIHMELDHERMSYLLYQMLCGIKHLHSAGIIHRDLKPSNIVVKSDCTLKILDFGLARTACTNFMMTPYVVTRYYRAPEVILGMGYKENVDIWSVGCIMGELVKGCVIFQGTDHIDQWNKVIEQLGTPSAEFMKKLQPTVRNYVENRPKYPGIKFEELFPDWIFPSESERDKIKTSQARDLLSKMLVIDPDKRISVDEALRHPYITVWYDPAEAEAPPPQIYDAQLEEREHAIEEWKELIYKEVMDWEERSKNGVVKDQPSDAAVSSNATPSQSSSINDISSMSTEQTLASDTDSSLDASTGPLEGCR

MRC5 [16] = assay: Antiinflammatory activity against IFN-gamma-stimulated human MRC5 cells assessed as reduction of TNF-alpha production at 5 uM after 24 hrs by ELISA relative to control; type: functional; parameters: scale not given: the % may be the effect or the level left
In short: (§4)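 MRC-5 cells stimulated with IFN-γ and exposed to test agent for 24 h. TNF-α and IL-12 in culture media measured by sandwich ELISA: capture antibody coated overnight at 4 °C, blocking 1 h, sample 2 h at RT, detection antibody 1 h, TMB substrate, stopped with 1 N H2SO4, OD 450 nm. Mean ± SD of at least three independent experiments.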

MRC5 [17] = assay: Antiinflammatory activity against IFN-gamma-stimulated human MRC5 cells assessed as reduction of TNF-alpha production at 10 uM after 24 hrs by ELISA relative to control; type: functional; parameters: scale not given: the % may be the effect or the level left; in short: as §4
MRC5 [18] = assay: Antiinflammatory activity against IFN-gamma-stimulated human MRC5 cells assessed as reduction of IL-12 production at 5 uM after 24 hrs by ELISA relative to control; type: functional; parameters: scale not given: the % may be the effect or the level left; in short: as §4
MRC5 [19] = assay: Antiinflammatory activity against IFN-gamma-stimulated human MRC5 cells assessed as reduction of IL-12 production at 10 uM after 24 hrs by ELISA relative to control; type: functional; parameters: scale not given: the % may be the effect or the level left; in short: as §4
Mus musculus [20] = assay: Antiinflammatory activity against LPS-induced BALB/c mouse lung inflammation model assessed as lowering of IL-12 level at 0.01 to 0.5 mg/kg, ip administered for 1 hr followed by LPS stimulation for 12 hrs relative to vehicle-treated control; type: functional, organism-based
In short: (§5)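 Female BALB/c mice, 6 weeks old, acclimatised 1 week; 6 groups of 3. Test agent (0.01, 0.1 or 0.5 mg/kg) given ip; 1 h later LPS 10 mg/kg ip in PBS. Sacrifice at 12 h. Whole lungs homogenised in NP-40 lysis buffer at 4 °C and centrifuged. Cytokines in supernatant measured by ELISA (OD 450 nm).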

Mus musculus [21] = assay: Antiinflammatory activity against LPS-induced BALB/c mouse lung inflammation model assessed as lowering of IL-1beta level at 0.01 to 0.5 mg/kg, ip administered for 1 hr followed by LPS stimulation for 12 hrs relative to vehicle-treated control; type: functional, organism-based; in short: as §5
Mus musculus [22] = assay: Antiinflammatory activity against LPS-induced BALB/c mouse lung inflammation model assessed as lowering of IL-6 level at 0.01 to 0.5 mg/kg, ip administered for 1 hr followed by LPS stimulation for 12 hrs relative to vehicle-treated control; type: functional, organism-based; in short: as §5
Mus musculus [23] = assay: Antiinflammatory activity against LPS-induced BALB/c mouse lung inflammation model assessed as lowering of IFN-gamma level at 0.01 to 0.5 mg/kg, ip administered for 1 hr followed by LPS stimulation for 12 hrs relative to vehicle-treated control; type: functional, organism-based; in short: as §5
[24] = Toxicity in mouse at 0.01 to 0.5 mg/kg assessed as irritability; type: organism-based; settings: in vivo
[25] = Toxicity in mouse at 0.01 to 0.5 mg/kg assessed as twisting; type: organism-based; settings: in vivo
[26] = Toxicity in mouse at 0.01 to 0.5 mg/kg assessed as breathing; type: organism-based; settings: in vivo
[27] = Toxicity in mouse at 0.01 to 0.5 mg/kg assessed as weight loss; type: organism-based; settings: in vivo
[28] = Toxicity in mouse at 0.01 to 0.5 mg/kg assessed as death; type: organism-based; settings: in vivo
[29] = Toxicity in mouse at 0.01 to 0.5 mg/kg assessed as change in AST level; type: organism-based; settings: in vivo
In short: (§6)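 BALB/c mice, 3 per group, given 0.01, 0.1 or 0.5 mg/kg ip; LPS 10 mg/kg ip 1 h later. Sacrificed at 12 h. Serum AST, ALT and BUN measured on an automated clinical analyser. Mean ± SD.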

[30] = Toxicity in mouse at 0.01 to 0.5 mg/kg assessed as change in ALT level; type: organism-based; settings: in vivo; in short: as §6
[31] = Toxicity in mouse at 0.01 to 0.5 mg/kg assessed as change in BUN level; type: organism-based; settings: in vivo; in short: as §6
[32] = Cytotoxicity against human HaCaT cells assessed as cell survival rate at 158 uM after 24 hrs by MTT assay; type: cell-based; settings: read-out: Survival
In short: (§7)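 Cells treated for 24 h with test agent (0–400 μM) or rifampicin (0–16 μM), then MTT assay. Survival taken as A570 of treated cells over A570 of untreated cells, as a percentage. Average of triplicates from three independent experiments.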

[33] = Cytotoxicity against mouse NIH/3T3 cells assessed as cell survival rate at 158 uM after 24 hrs by MTT assay; type: cell-based, NIH3T3; settings: read-out: Survival; in short: as §7
[34] = Cytotoxicity against human MRC5 cells assessed as cell survival rate at 158 uM after 24 hrs by MTT assay; type: cell-based; settings: read-out: Survival; in short: as §7
[35] = Cytotoxicity against human HaCaT cells assessed as cell survival rate at 316 uM after 24 hrs by MTT assay; type: cell-based; settings: read-out: Survival; in short: as §7
[36] = Cytotoxicity against mouse NIH/3T3 cells assessed as cell survival rate at 316 uM after 24 hrs by MTT assay; type: cell-based, NIH3T3; settings: read-out: Survival; in short: as §7
[37] = Cytotoxicity against human MRC5 cells assessed as cell survival rate at 316 uM after 24 hrs by MTT assay; type: cell-based; settings: read-out: Survival; in short: as §7
[38] = Cytotoxicity against human HaCaT cells assessed as cell survival rate at 400 uM after 24 hrs by MTT assay; type: cell-based; settings: read-out: Survival; in short: as §7
[39] = Cytotoxicity against mouse NIH/3T3 cells assessed as cell survival rate at 400 uM after 24 hrs by MTT assay; type: cell-based, NIH3T3; settings: read-out: Survival; in short: as §7
[40] = target: Mitogen-activated protein kinase 3 (Homo sapiens) (UniProt P27361); assay: Binding affinity to human ERK1 expressed in Escherichia coli BL21 by fluorescence quenching based spectrofluorometric analysis
Mitogen-activated protein kinase 3 (Homo sapiens), sequence (P27361 whole entry): as the sequence (P27361 whole entry, looked up) above
In short: (§8)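 C-terminally His6-tagged ERK1 or p38 MAPK expressed in E. coli and purified. Protein at 10 μM in 50 mM sodium phosphate, 100 mM NaCl, pH 8.0, titrated with ligand to 1:10 protein:ligand. Excitation 290 nm, emission 290–500 nm. Binding constant K derived from fluorescence quenching.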

[41] = target: T1, MAP kinase p38 (Homo sapiens); assay: Binding affinity to human C-terminally His-tagged p38 expressed in Escherichia coli BL21 by fluorescence quenching based spectrofluorometric analysis; in short: as §8
[42] = system: Mycobacterium tuberculosis; assay: Antitubercular activity against Mycobacterium tuberculosis H37Rv ATCC 27294 incubated for 7 days by resazurin assay; type: functional; settings: H37Rv ATCC 27294, 168 h

COc1cc(-c2oc3cc(O)cc(O)c3c(=O)c2O)ccc1O [ISORHAMNETIN]
inhibition at 158 µM [1]: 90%
MIC90 [2]: 158 µM (≈ 50 µg/mL)
MIC90 [3]: 316 µM (≈ 99.9 µg/mL)
MIC90 [4]: 316 µM (≈ 99.9 µg/mL)
MIC90 [5]: 316 µM (≈ 99.9 µg/mL)
MIC90 [6]: 316 µM (≈ 99.9 µg/mL)
logP [7]: 1.86
Activity (MRC5 [8]): 39%
Activity (MRC5 [9]): 69%
Activity (MRC5 [10]): 76%
Activity (MRC5 [11]): 56%
Activity (MRC5 [12]): 41%
Activity [13]: Active
Activity [14]: Active
Activity [15]: inactive
Activity (MRC5 [16]): 37.5%
Activity (MRC5 [17]): 43.75%
Activity (MRC5 [18]): 45%
Activity (MRC5 [19]): 50%
Activity (Mus musculus [20]): Active
Activity (Mus musculus [21]): Active
Activity (Mus musculus [22]): Active
Activity (Mus musculus [23]): Active
Activity [24]: Non-Toxic
Activity [25]: Non-Toxic
Activity [26]: Non-Toxic
Activity [27]: Non-Toxic
Activity [28]: Non-Toxic
Activity [29]: Non-Toxic
Activity [30]: Non-Toxic
Activity [31]: Non-Toxic
viability at 24 h, 158 µM [32]: 90%
viability at 24 h, 158 µM [33]: 78%
viability at 24 h, 158 µM [34]: 54%
viability at 24 h, 316 µM [35]: 71%
viability at 24 h, 316 µM [36]: 63%
viability at 24 h, 316 µM [37]: 47%
viability at 24 h, 400 µM [38]: 66%
viability at 24 h, 400 µM [39]: 58%
K [40]: 4.46 ×10⁶ /M
K [41]: 7.6 ×10⁶ /M

O=c1c(O)c(-c2ccc(O)c(O)c2)oc2cc(O)cc(O)c12 [QUERCETIN]
MIC [42]: > 827 µM
logP [7]: 1.63
K [40]: 5.62 ×10⁵ /M
K [41]: 9.87 ×10⁵ /M
